ChEMBL document CHEMBL3045293, “Effect of the herbicides terbuthylazine and glyphosate on photosystem II photochemistry of young olive (Olea europaea) plants” (J Agric Food Chem, 2011)

How the values were obtained:
Type in all cases: organism-based
Olea europaea [1] = assay: Toxicity in young Olea europaea (olive) plants assessed as reduction in quantum efficiency of photosystem II at 3 kg/ha measured 15 days post dose; conditions: in vivo, 360 h
In short: (§1)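 Leaves of potted young olive plants; herbicide applied to the soil surface 24 h after olive-mill waste (OW) amendment; triplicate pots; untreated pots without herbicide or OW as controls. Modulated chlorophyll fluorescence (portable fluorimeter) read at 24 h, 15 days and 60 days. Light- and dark-adapted parameters taken at dawn (1–7 μmol m2 s1) and midday (1700 μmol m2 s1), after 30 min dark adaptation in leaf-clips.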

Olea europaea [2] = assay: Toxicity in young Olea europaea (olive) plants assessed as reduction in photosynthetic rate at 3 kg/ha measured 60 days post dose; conditions: in vivo, 1440 h
In short: (§2)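 Gas exchange (net photosynthetic rate, stomatal conductance, intercellular CO2) measured on young olive plants in triplicate pots. Herbicide was applied to the soil surface 24 h after OW addition, and pots without herbicide or OW served as controls. Readings were taken 24 h, 15 days and 60 days after treatment. Values are mean ± SE, n = 9, compared by Tukey test (P < 0.05).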

Olea europaea [3] = assay: Toxicity in young Olea europaea (olive) plants assessed as effect on maximum quantum efficiency of photosystem II at 3 kg/ha measured at midday 24 hr post dose; conditions: in vivo; in short: as §1
Olea europaea [4] = assay: Toxicity in young Olea europaea (olive) plants assessed as reduction in stomatal conductance at 3 kg/ha measured 60 days post dose; conditions: in vivo, 1440 h; in short: as §2
Olea europaea [5] = assay: Toxicity in young Olea europaea (olive) plants assessed as reduction in intracellular CO2 level at 3 kg/ha measured 15 days post dose; conditions: in vivo, 360 h; in short: as §2
Olea europaea [6] = assay: Toxicity in young Olea europaea (olive) plants assessed as reduction in intracellular CO2 level at 3 kg/ha measured 60 days post dose in presence of oil Olea europaea (olive)-mill waste; conditions: in vivo, 1440 h; in short: as §2
Olea europaea [7] = assay: Toxicity in young Olea europaea (olive) plants assessed as reduction in intracellular CO2 level at 3 kg/ha measured 60 days post dose; conditions: in vivo, 1440 h; in short: as §2
Olea europaea [8] = assay: Toxicity in young Olea europaea (olive) plants assessed as reduction in photosynthetic rate at 3 kg/ha measured 60 days post dose in presence of oil Olea europaea (olive)-mill waste; conditions: in vivo, 1440 h; in short: as §2
Olea europaea [9] = assay: Toxicity in young Olea europaea (olive) plants assessed as effect on maximum quantum efficiency of photosystem II at 3 kg/ha measured 15 days post dose; conditions: in vivo, 360 h; in short: as §1
Olea europaea [10] = assay: Toxicity in young Olea europaea (olive) plants assessed as induction of chronic photoinhibition of photosystem II at 3 kg/ha measured 60 days post dose in presence of oil Olea europaea (olive)-mill waste; conditions: in vivo, 1440 h
Olea europaea [11] = assay: Toxicity in young Olea europaea (olive) plants assessed as induction of chronic photoinhibition of photosystem II at 3 kg/ha measured 60 days post dose; conditions: in vivo, 1440 h
Olea europaea [12] = assay: Toxicity in young Olea europaea (olive) plants assessed as reduction in photosynthetic rate at 3 kg/ha measured 15 days post dose; conditions: in vivo, 360 h; in short: as §2
Olea europaea [13] = assay: Toxicity in young Olea europaea (olive) plants assessed as reduction in non-photochemical quenching photosystem II at 3 kg/ha measured 15 days post dose; conditions: in vivo, 360 h; in short: as §1
Olea europaea [14] = assay: Toxicity in young Olea europaea (olive) plants assessed as reduction in intracellular CO2 level at 3 kg/ha measured 15 days post dose in presence of oil Olea europaea (olive)-mill waste; conditions: in vivo, 360 h; in short: as §2
Olea europaea [15] = assay: Toxicity in young Olea europaea (olive) plants assessed as reduction in photosynthetic rate at 3 kg/ha measured 15 days post dose in presence of oil Olea europaea (olive)-mill waste; conditions: in vivo, 360 h; in short: as §2
Olea europaea [16] = assay: Toxicity in young Olea europaea (olive) plants assessed as reduction in stomatal conductance at 3 kg/ha measured 15 days post dose; conditions: in vivo, 360 h; in short: as §2
Olea europaea [17] = assay: Toxicity in young Olea europaea (olive) plants assessed as stomatal conductance at 3 kg/ha measured 60 days post dose in presence of oil Olea europaea (olive)-mill waste; conditions: in vivo, 1440 h; in short: as §2
Olea europaea [18] = assay: Toxicity in young Olea europaea (olive) plants assessed as reduction in non-photochemical quenching photosystem II at 3 kg/ha measured 60 days post dose; conditions: in vivo, 1440 h; in short: as §1
Olea europaea [19] = assay: Toxicity in young Olea europaea (olive) plants assessed as reduction in quantum efficiency of photosystem II at 3 kg/ha measured 60 days post dose; conditions: in vivo, 1440 h; in short: as §1
Olea europaea [20] = assay: Toxicity in young Olea europaea (olive) plants assessed as stomatal conductance at 3 kg/ha measured 15 days post dose in presence of oil Olea europaea (olive)-mill waste; conditions: in vivo, 360 h; in short: as §2
Olea europaea [21] = assay: Toxicity in young Olea europaea (olive) plants assessed as reduction in maximum quantum efficiency of photo system measured by Fv/Fm ratio 2 at 3 kg/ha measured 60 days post dose (reference value: 0.8); conditions: in vivo, 1440 h; in short: as §1

## O=C(O)CNCP(=O)(O)O [GLYPHOSATE]
Olea europaea [1]
  Activity: Non-toxic
Olea europaea [2]
  Activity: Non-toxic
Olea europaea [3]
  Activity: Toxic
Olea europaea [4]
  Activity: Non-toxic
Olea europaea [5]
  Activity: Non-toxic
Olea europaea [6]
  Activity: Non-toxic
Olea europaea [7]
  Activity: Non-toxic
Olea europaea [8]
  Activity: Non-toxic
Olea europaea [9]
  Activity: Toxic
Olea europaea [10]
  Activity: Non-toxic
Olea europaea [11]
  Activity: Non-toxic
Olea europaea [12]
  Activity: Non-toxic
Olea europaea [13]
  Activity: Non-toxic
Olea europaea [14]
  Activity: Toxic
Olea europaea [15]
  Activity: Toxic
Olea europaea [16]
  Activity: Non-toxic

## CCNc1nc(Cl)nc(NC(C)(C)C)n1 [Terbuthylazine]
Olea europaea [1]
  Activity: Non-toxic
Olea europaea [2]
  Activity: Toxic
Olea europaea [3]
  Activity: Toxic
Olea europaea [17]
  Activity: Non-toxic
Olea europaea [4]
  Activity: Non-toxic
Olea europaea [5]
  Activity: Toxic
Olea europaea [6]
  Activity: Non-toxic
Olea europaea [7]
  Activity: Non-toxic
Olea europaea [8]
  Activity: Non-toxic
Olea europaea [18]
  Activity: Toxic
Olea europaea [9]
  Activity: Toxic
Olea europaea [10]
  Activity: Non-toxic
Olea europaea [19]
  Activity: Toxic
Olea europaea [20]
  Activity: Non-toxic
Olea europaea [11]
  Activity: Toxic
Olea europaea [12]
  Activity: Toxic
Olea europaea [13]
  Activity: Non-toxic
Olea europaea [14]
  Activity: Non-toxic
Olea europaea [21]
  Ratio: 0.6
Olea europaea [15]
  Activity: Non-toxic
Olea europaea [16]
  Activity: Toxic
